Source: ChEMBL document CHEMBL1909513, “A double prodrug system for colon targeting of benzenesulfonamide COX-2 inhibitors” (Bioorg Med Chem Lett, 2011)

Legend:
[1] = Chemical stability of the compound in borate buffered saline assessed as half life of cyclization at pH 7; format: physicochemical
Method in brief: (§1)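 Lactamization of the amino intermediate in borate-buffered saline, pH range 5–8, 37 °C, ionic strength 0.12 (figure legend gives I = 0.05). Parent loss and formation of parent drug and dihydroquinolone followed by HPLC, validated at 1.1–16.6 µM. Apparent first-order rate constants fitted by nonlinear regression, three determinations per pH; half-lives derived from these constants.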

[2] = Chemical stability of the compound in borate buffered saline assessed as half life of cyclization at pH 6.11; format: physicochemical; method in brief: as §1
[3] = Chemical stability of the compound in borate buffered saline assessed as half life of cyclization at pH 5.52; format: physicochemical; method in brief: as §1
[4] = Chemical stability of the compound in borate buffered saline assessed as half life of cyclization at pH 6.4; format: physicochemical; method in brief: as §1
[5] = Chemical stability of the compound in borate buffered saline assessed as half life of cyclization at pH 6.28; format: physicochemical; method in brief: as §1
[6] = Chemical stability of the compound in borate buffered saline assessed as half life of cyclization at pH 6.2; format: physicochemical; method in brief: as §1
[7] = Chemical stability of the compound in borate buffered saline assessed as half life of cyclization at pH 7.4; format: physicochemical; method in brief: as §1
[8] = Chemical stability of the compound in borate buffered saline assessed as half life of cyclization at pH 6; format: physicochemical; method in brief: as §1
[9] = Secretory transport of the compound through transepithelial human Caco2 model; format: ADME, cell-based; settings: Caco-2
[10] = Dissociation constant, pKa of the compound; format: physicochemical

With Cc1ccc(-c2cc(C(F)(F)F)nn2-c2ccc(S(=O)(=O)NC(=O)CCc3ccccc3N)cc2)cc1 the half-life [1] was 130 min, the half-life [2] was 15.2 min and the half-life [3] was 10.2 min. It also gave a half-life [4] of 60.3 min, a half-life [5] of 41.2 min and a half-life [6] of 29.5 min. The half-life [7] was 632 min and the half-life [8] was 10.9 min.

For Cc1ccc(-c2cc(C(F)(F)F)nn2-c2ccc(S(N)(=O)=O)cc2)cc1 [CELECOXIB], the Papp B→A [9] was 12.4 ×10⁻⁶ cm/s.

CCC(=O)NS(=O)(=O)c1ccc(-c2c(-c3ccccc3)noc2C)cc1 [PARECOXIB] gave a pKa [10] of 4.9.
